This note sets out measurements from ChEMBL document CHEMBL3407438, “Discovery of potent, orally bioavailable, small-molecule inhibitors of WNT signaling from a cell-based pathway screen” (J Med Chem, 2015).

The structures appear in SMILES notation. Converted amounts (≈) assume the structure as drawn.

The nature of data set [1]: Inhibition of WNT signaling in human T-Rex HEK293 Tet-O cells harboring Dvl2 after 4 days by luciferase reporter assay. The class given is cell-based. The settings on record: HEK293, 96 h. The method, boiled down:
(§1)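 HEK293 T-Rex Tet-O cells stably carrying TCF-firefly luciferase-IRES-GFP reporter plus Tet-inducible cDNA (ΔN-LRP6, Dvl2, Axin-GID, ΔN-β-catenin or VP16-TCF4) introduced by FLP-FRT recombination; seeded from frozen at 40 000/well; day 3 compound added, eight concentrations 30 μM to 14 nM (final), with doxycycline hyclate; day 4 cells lysed, firefly luciferase luminescence read.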

The nature of data set [2]: Inhibition of WNT signaling in human T-Rex HEK293 Tet-O cells harboring constitutively active deltaN-LRP6 after 4 days by luciferase reporter assay. It is filed as cell-based. The note with it: HEK293, 96 h. The procedure, abridged:
as §1

Data set [3] can be described thus: Drug metabolism in mouse liver microsome at 10 uM after 30 mins by LC-MS analysis. The class given is ADME. The settings on record: liver microsomes, read-out: Drug metabolism.
Data set [4] can be described thus: Inhibition of WNT signaling in human T-Rex HEK293 Tet-O cells harboring degradation resistant form of beta-catenin after 4 days by luciferase reporter assay. It is filed as cell-based. The note with it: HEK293, 96 h. The procedure, abridged:
as §1

A short description of data set [5]: Drug metabolism in human liver microsome at 10 uM after 30 mins by LC-MS analysis. It is filed as ADME. The settings on record: liver microsomes, read-out: Drug metabolism.
Data set [6] in a line: Inhibition of WNT signaling in human T-Rex HEK293 Tet-O cells harboring dominant negative form of Axin GSK3beta-interacting domain after 4 days by luciferase reporter assay. The class given is cell-based. The settings on record: HEK293, 96 h. The procedure, abridged:
as §1

The nature of data set [7]: Inhibition of WNT signaling in human T-Rex HEK293 Tet-O cells harboring constitutively active VP16-TCF in absence of beta-catenin after 4 days by luciferase reporter assay. The settings on record: HEK293, 96 h. It is filed as cell-based. The procedure, abridged: as §1
Data set [8] can be described thus: cells. The class given is cell-based. The note with it: Homo sapiens, 7dF3.
Data set [9] is described as follows: Aqueous solubility of the compound. It is filed as physicochemical. The settings on record: buffer.
Data set [10] can be described thus: Clearance in NMRI mouse at 0.2 mg/kg, iv. The class given is ADME, organism-based. Further details: dose 0.2 mg/kg, route intravenous. The settings on record: in vivo. The method, boiled down: (§2)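 Female NMRI mice (n = 5) given a single iv bolus (0.2 mg/kg per compound) or oral gavage (0.5 mg/kg per compound) as a cassette, in DMSO/PEG 200/water. Serial retro-orbital blood was drawn under isoflurane from 3 animals per route at 0.1 (iv), 0.25 (po), 0.5, 1, 2, 4 and 6 h. Plasma was quantified by LC–MS/MS.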

Data set [11] is described as follows: Apparent permeability in human Caco2 cells after 2 hrs by LC-MS/MS analysis. The class given is ADME, cell-based, Caco-2. The settings on record: caco-2, 2 h.
A short description of data set [12]: AUC in NMRI mouse at 0.5 mg/kg, po. It is filed as ADME, organism-based. Details: dose 0.5 mg/kg, route oral. The settings on record: plasma. The method, boiled down: as §2
For data set [13], the target named is Cytochrome P450 3A4 (Homo sapiens, UniProt P08684). The data set is described as follows: Inhibition of CYP3A4 (unknown origin). The class given is ADME.
Chain of Cytochrome P450 3A4 (P08684 whole entry): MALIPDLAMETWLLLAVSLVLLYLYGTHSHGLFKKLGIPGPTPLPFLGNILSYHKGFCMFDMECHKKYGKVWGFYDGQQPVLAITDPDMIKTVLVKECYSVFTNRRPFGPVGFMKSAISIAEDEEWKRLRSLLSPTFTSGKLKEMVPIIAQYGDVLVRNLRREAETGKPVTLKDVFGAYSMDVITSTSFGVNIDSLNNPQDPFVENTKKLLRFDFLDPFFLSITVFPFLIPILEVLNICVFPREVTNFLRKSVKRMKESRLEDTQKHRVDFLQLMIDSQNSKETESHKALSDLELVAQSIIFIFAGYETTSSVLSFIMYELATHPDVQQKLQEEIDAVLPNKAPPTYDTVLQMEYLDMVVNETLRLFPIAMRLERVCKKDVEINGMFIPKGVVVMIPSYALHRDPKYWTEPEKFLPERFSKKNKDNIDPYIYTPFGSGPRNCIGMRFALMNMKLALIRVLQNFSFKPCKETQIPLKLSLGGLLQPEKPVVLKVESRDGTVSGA
For data set [14], the target named is T1, Poly [ADP-ribose] polymerase tankyrase-2 (Homo sapiens, UniProt Q9H2K2).
T1 sequence (Q9H2K2 whole entry): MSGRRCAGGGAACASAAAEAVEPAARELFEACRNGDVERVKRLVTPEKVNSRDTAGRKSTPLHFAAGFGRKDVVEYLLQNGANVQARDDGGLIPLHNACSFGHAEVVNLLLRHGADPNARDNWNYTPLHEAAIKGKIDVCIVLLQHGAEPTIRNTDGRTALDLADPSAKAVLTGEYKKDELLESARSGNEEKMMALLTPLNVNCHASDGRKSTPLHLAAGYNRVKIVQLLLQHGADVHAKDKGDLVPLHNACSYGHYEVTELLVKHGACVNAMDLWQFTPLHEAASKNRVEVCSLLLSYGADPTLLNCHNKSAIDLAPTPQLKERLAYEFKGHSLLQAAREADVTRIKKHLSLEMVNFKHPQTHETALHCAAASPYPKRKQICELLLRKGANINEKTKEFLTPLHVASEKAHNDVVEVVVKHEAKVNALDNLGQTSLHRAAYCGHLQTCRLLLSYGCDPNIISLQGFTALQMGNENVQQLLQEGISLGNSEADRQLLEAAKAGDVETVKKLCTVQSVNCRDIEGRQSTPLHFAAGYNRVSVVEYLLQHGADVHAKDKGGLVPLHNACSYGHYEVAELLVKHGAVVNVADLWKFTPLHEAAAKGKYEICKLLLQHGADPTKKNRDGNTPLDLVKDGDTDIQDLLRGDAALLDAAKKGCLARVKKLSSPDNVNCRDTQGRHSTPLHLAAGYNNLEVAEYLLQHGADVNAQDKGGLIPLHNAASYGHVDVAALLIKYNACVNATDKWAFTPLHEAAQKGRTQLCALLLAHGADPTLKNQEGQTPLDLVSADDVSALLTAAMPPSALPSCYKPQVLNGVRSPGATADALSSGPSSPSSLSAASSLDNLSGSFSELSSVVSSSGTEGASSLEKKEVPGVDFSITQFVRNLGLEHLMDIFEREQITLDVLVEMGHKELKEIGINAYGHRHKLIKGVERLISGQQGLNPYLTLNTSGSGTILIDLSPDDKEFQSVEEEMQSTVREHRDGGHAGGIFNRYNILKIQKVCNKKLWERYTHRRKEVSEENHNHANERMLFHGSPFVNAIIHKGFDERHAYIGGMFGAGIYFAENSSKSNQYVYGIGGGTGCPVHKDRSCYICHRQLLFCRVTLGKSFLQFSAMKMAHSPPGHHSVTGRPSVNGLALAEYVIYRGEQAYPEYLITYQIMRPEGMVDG
The data set is described as follows: Inhibition of GST-tagged TNKS2 (873 to 1166 aa) (unknown origin) after 90 mins by HTRF assay.

A short description of data set [15]: AUC in NMRI mouse at 0.2 mg/kg, iv. The class given is ADME, organism-based. Details: dose 0.2 mg/kg, route intravenous. The settings on record: plasma. The method, boiled down: as §2
Data set [16] in a line: Tmax in NMRI mouse at 0.2 mg/kg, iv. The note with it: in vivo. Details: dose 0.2 mg/kg, route intravenous. It is filed as ADME, organism-based. The procedure, abridged: as §2
Data set [17] has as its target Cytochrome P450 2C9 (Homo sapiens, UniProt P11712). As to the kind of experiment: Inhibition of CYP2C9 (unknown origin). It is filed as ADME.
Data set [18] is described as follows: Volume of distribution at steady state in NMRI mouse at 0.2 mg/kg, iv. The note with it: in vivo, read-out: Vdss. Details: dose 0.2 mg/kg, route intravenous. The class given is ADME, organism-based. The procedure, abridged:
as §2

The target of data set [19] is T2, Poly [ADP-ribose] polymerase tankyrase-1 (Homo sapiens, UniProt O95271).
T2 sequence (O95271 whole entry): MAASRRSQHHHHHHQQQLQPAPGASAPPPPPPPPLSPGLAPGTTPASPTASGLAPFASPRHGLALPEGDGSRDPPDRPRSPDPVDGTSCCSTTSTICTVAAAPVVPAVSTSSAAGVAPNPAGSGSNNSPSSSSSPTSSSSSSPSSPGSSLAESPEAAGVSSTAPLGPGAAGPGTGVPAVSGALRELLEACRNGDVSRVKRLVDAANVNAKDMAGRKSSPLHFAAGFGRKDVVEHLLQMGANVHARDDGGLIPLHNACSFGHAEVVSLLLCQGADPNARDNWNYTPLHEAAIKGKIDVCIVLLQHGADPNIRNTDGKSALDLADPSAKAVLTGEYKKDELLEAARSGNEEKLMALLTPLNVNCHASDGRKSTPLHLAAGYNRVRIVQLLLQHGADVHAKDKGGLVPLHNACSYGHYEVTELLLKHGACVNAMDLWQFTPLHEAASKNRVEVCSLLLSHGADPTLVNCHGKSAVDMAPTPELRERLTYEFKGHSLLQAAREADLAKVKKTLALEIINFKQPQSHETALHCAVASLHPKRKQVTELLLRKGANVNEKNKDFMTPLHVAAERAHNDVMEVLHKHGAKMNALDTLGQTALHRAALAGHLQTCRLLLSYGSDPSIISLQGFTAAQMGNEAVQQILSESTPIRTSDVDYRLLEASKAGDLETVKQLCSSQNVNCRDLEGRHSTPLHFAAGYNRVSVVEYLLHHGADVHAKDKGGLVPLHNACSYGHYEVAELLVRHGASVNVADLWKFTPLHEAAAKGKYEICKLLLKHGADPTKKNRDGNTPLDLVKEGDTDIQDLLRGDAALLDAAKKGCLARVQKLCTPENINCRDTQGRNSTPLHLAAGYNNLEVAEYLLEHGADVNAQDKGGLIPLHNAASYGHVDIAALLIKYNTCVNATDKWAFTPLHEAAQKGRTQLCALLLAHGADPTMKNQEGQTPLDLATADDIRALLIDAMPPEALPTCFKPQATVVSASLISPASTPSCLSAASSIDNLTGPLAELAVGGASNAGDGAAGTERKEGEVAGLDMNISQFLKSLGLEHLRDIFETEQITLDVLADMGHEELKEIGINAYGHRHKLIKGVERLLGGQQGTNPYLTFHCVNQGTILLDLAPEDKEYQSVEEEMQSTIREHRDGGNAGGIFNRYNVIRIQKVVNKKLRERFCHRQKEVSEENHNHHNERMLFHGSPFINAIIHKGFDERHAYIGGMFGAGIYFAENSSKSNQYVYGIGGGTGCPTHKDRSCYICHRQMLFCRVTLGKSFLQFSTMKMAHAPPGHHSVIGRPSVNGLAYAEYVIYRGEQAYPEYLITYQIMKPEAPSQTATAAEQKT
The data set is described as follows: Inhibition of GST-tagged TNKS1 (1023 to 1327 aa) (unknown origin) after 90 mins by HTRF assay.

The nature of data set [20]: Oral bioavailability in NMRI mouse at 0.5 mg/kg. The class given is ADME, organism-based. The settings on record: in vivo.
A short description of data set [21]: Tmax in NMRI mouse at 0.5 mg/kg, po. The class given is ADME, organism-based. Further details: dose 0.5 mg/kg, route oral. The settings on record: in vivo. The method, boiled down: as §2
A short description of data set [22]: Thermodynamic aqueous solubility of the compound in phosphate buffer at pH 7.4. The class given is physicochemical. The procedure, abridged:
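Kinetic and thermodynamic aqueous solubilities were measured in phosphate buffer at pH 7.4.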

Data set [23] is described as follows: Half life in NMRI mouse at 0.2 mg/kg, iv. It is filed as ADME, organism-based. The note with it: in vivo. Further details: dose 0.2 mg/kg, route intravenous. The method, boiled down:
as §2

Data set [24] is described as follows: Kinetic solubility of the compound in phosphate buffer at pH 7.4. The class given is physicochemical.

Chain of Cytochrome P450 2C9 (P11712 whole entry): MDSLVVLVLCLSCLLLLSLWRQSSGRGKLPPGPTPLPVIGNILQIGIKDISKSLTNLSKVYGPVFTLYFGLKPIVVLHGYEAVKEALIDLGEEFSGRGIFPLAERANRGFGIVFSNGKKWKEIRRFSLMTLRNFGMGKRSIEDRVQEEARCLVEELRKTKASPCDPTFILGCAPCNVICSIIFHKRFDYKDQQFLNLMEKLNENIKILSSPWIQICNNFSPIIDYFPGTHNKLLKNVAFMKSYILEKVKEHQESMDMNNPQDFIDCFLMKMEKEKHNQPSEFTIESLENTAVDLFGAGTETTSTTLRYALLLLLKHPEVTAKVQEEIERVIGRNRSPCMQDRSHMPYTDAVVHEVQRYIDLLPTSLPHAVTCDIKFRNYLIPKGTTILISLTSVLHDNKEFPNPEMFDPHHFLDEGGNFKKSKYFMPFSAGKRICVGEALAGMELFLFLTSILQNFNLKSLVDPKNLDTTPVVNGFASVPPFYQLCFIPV

Regarding `COc1ccc(-c2cncc(Cl)c2N2CCC(C(N)=O)CC2)cc1`, the IC50 in [1] came out at 20 nM; in [2] it was 20 nM; in data set [4], 70 nM; in [6] it was 24 nM; in data set [7], 230 nM; in data set [8], 37 nM. Moreover, the values for the metabolised at 0.5 h, 10 µM in data set [3] and in data set [5] were 84% and 30%, respectively.
For the compound `O=C1CC2(CCN(c3c(Cl)cncc3-c3ccc(N4CCOCC4)cc3)CC2)C(=O)N1`, the metabolised at 0.5 h, 10 µM in [3] was 25%; in data set [5] it was 24%. This compound also came in with a solubility in data set [9] of 3 µg/mL (≈ 6.8 µM). The compound also registered an IC50 in [8] of 6 nM.
For `O=C1NCCC12CCN(c1c(Cl)cncc1-c1ccc(N3CCOCC3)cc1)CC2`, the clearance in [10] turned out to be 65 mL/min/kg. The Papp in data set [11] was 37 ×10⁻⁶ cm/s. The metabolised at 0.5 h, 10 µM in data set [3] worked out at 29%; in data set [5], 20%. Moreover, the AUC was 7.4 ng·h/mL in [12] and 50.8 ng·h/mL in data set [15]. Besides, the IC50 in data set [13] was 2100 nM; in data set [14], 16000 nM; in [17] it was 2900 nM; in [19] it was 19000 nM; in data set [8], 30 nM. In addition, the Tmax was 6 min in [16] and 15 min in data set [21]. Besides, the Vd in data set [18] was 1.44 L/kg. The compound further registered a bioavailability in data set [20] of 6%. In addition, the Therm_solubility in [22] amounted to 17 µg/mL. Besides, in data set [23], the half-life is 18.6 min. The same compound gave a Kinetic_solubility in data set [24] of 164 µM.
